Measurements reported in ChEMBL document CHEMBL5058577, “EUbOPEN Chemogenomics Library 2 (Multiplex)” (2022).

System: U2OS
Assay: Multiplex assay against U2OS
Format: toxicity, cell-based
Conditions: human
How it was run: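 Four dyes were applied at seeding to live cells: Hoechst33342, BioTracker Green Microtubule Cytoskeleton Dye, MitoTracker Red and Annexin V Alexa Fluor 680. Imaging after compound addition used a CQ1 microscope at 37°C and 5% CO2. CellPathfinder machine-learning gating then sorted cells into Hoechst high-intensity objects or normal cells, normal cells into healthy, pyknosed or fragmented nuclei, and pyknosed cells into mitotic or apoptotic, with tubulin, mitochondrial-mass and membrane-permeability phenotypes given as per cents of healthy-nucleus cells.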

[1] = 12 h, 1 µM, compound concentration 1 uM, replicate 1
[2] = 12 h, 1 µM, compound concentration 1 uM, replicate 2
[3] = 12 h, 10 µM, compound concentration 10 uM, replicate 1
[4] = 12 h, 10 µM, compound concentration 10 uM, replicate 2
[5] = 24 h, 1 µM, compound concentration 1 uM, replicate 1
[6] = 24 h, 1 µM, compound concentration 1 uM, replicate 2
[7] = 24 h, 10 µM, compound concentration 10 uM, replicate 1
[8] = 24 h, 10 µM, compound concentration 10 uM, replicate 2
[9] = 48 h, 1 µM, compound concentration 1 uM, replicate 1
[10] = 48 h, 1 µM, compound concentration 1 uM, replicate 2
[11] = 48 h, 10 µM, compound concentration 10 uM, replicate 1
[12] = 48 h, 10 µM, compound concentration 10 uM, replicate 2

Question: What does the source list for Cc1onc(-c2ccccc2Cl)c1C(=O)N(C)c1ccc(Cl)cc1?
Answer: Population Apoptotic (%) [1]: 82%; Population Fragmented Nuclei (%) [1]: 26%; Population Healthy Nuclei (%) [1]: 67%; Population Hoechst High Intensity Objects (%) [1]: 0%; Population Membrane Permeable-Phenotype (%) [1]: 3%; Population Mitochondria Different-Phenotype (%) [1]: 2%; Population Mitotic Cells (%) [1]: 17%; Population Normal (%) [1]: 99%; Population Pyknosed Nuclei (%) [1]: 6%; Population Tubulin-Different-Phenotype (%) [1]: 1%; Total Cell Count [1]: 277; Population Apoptotic (%) [2]: 78%; Population Fragmented Nuclei (%) [2]: 10%; Population Healthy Nuclei (%) [2]: 79%; Population Hoechst High Intensity Objects (%) [2]: 1%; Population Membrane Permeable-Phenotype (%) [2]: 4%; Population Mitochondria Different-Phenotype (%) [2]: 1%; Population Mitotic Cells (%) [2]: 21%; Population Normal (%) [2]: 98%; Population Pyknosed Nuclei (%) [2]: 10%; Population Tubulin-Different-Phenotype (%) [2]: 3%; Total Cell Count [2]: 136; Population Apoptotic (%) [3]: 79%; Population Fragmented Nuclei (%) [3]: 28%; Population Healthy Nuclei (%) [3]: 58%; Population Hoechst High Intensity Objects (%) [3]: 4%; Population Membrane Permeable-Phenotype (%) [3]: 12%; Population Mitochondria Different-Phenotype (%) [3]: 5%; Population Mitotic Cells (%) [3]: 20%; Population Normal (%) [3]: 95%; Population Pyknosed Nuclei (%) [3]: 12%; Population Tubulin-Different-Phenotype (%) [3]: 5%; Total Cell Count [3]: 244; Population Apoptotic (%) [4]: 77%; Population Fragmented Nuclei (%) [4]: 24%; Population Healthy Nuclei (%) [4]: 56%; Population Hoechst High Intensity Objects (%) [4]: 0%; Population Membrane Permeable-Phenotype (%) [4]: 7%; Population Mitochondria Different-Phenotype (%) [4]: 6%; Population Mitotic Cells (%) [4]: 22%; Population Normal (%) [4]: 99%; Population Pyknosed Nuclei (%) [4]: 19%; Population Tubulin-Different-Phenotype (%) [4]: 4%; Total Cell Count [4]: 113; Population Apoptotic (%) [5]: 100%; Population Fragmented Nuclei (%) [5]: 23%; Population Healthy Nuclei (%) [5]: 70%; Population Hoechst High Intensity Objects (%) [5]: 0%; Population Membrane Permeable-Phenotype (%) [5]: 2%; Population Mitochondria Different-Phenotype (%) [5]: 2%; Population Mitotic Cells (%) [5]: 0%; Population Normal (%) [5]: 99%; Population Pyknosed Nuclei (%) [5]: 5%; Population Tubulin-Different-Phenotype (%) [5]: 0%; Total Cell Count [5]: 328; Population Apoptotic (%) [6]: 83%; Population Fragmented Nuclei (%) [6]: 11%; Population Healthy Nuclei (%) [6]: 81%; Population Hoechst High Intensity Objects (%) [6]: 1%; Population Membrane Permeable-Phenotype (%) [6]: 4%; Population Mitochondria Different-Phenotype (%) [6]: 5%; Population Mitotic Cells (%) [6]: 16%; Population Normal (%) [6]: 98%; Population Pyknosed Nuclei (%) [6]: 7%; Population Tubulin-Different-Phenotype (%) [6]: 2%; Total Cell Count [6]: 168; Population Apoptotic (%) [7]: 72%; Population Fragmented Nuclei (%) [7]: 26%; Population Healthy Nuclei (%) [7]: 62%; Population Hoechst High Intensity Objects (%) [7]: 3%; Population Membrane Permeable-Phenotype (%) [7]: 11%; Population Mitochondria Different-Phenotype (%) [7]: 6%; Population Mitotic Cells (%) [7]: 27%; Population Normal (%) [7]: 96%; Population Pyknosed Nuclei (%) [7]: 11%; Population Tubulin-Different-Phenotype (%) [7]: 4%; Total Cell Count [7]: 299; Population Apoptotic (%) [8]: 64%; Population Fragmented Nuclei (%) [8]: 20%; Population Healthy Nuclei (%) [8]: 66%; Population Membrane Permeable-Phenotype (%) [8]: 8%; Population Mitochondria Different-Phenotype (%) [8]: 7%; Population Mitotic Cells (%) [8]: 35%; Population Pyknosed Nuclei (%) [8]: 13%; Population Tubulin-Different-Phenotype (%) [8]: 7%; Total Cell Count [8]: 129; Population Apoptotic (%) [9]: 87%; Population Fragmented Nuclei (%) [9]: 16%; Population Healthy Nuclei (%) [9]: 75%; Population Hoechst High Intensity Objects (%) [9]: 2%; Population Membrane Permeable-Phenotype (%) [9]: 4%; Population Mitochondria Different-Phenotype (%) [9]: 3%; Population Mitotic Cells (%) [9]: 12%; Population Normal (%) [9]: 97%; Population Pyknosed Nuclei (%) [9]: 7%; Population Tubulin-Different-Phenotype (%) [9]: 2%; Total Cell Count [9]: 450; Population Apoptotic (%) [10]: 89%; Population Fragmented Nuclei (%) [10]: 12%; Population Hoechst High Intensity Objects (%) [10]: 1%; Population Membrane Permeable-Phenotype (%) [10]: 1%; Population Mitochondria Different-Phenotype (%) [10]: 2%; Population Mitotic Cells (%) [10]: 10%; Population Normal (%) [10]: 98%; Population Pyknosed Nuclei (%) [10]: 11%; Population Tubulin-Different-Phenotype (%) [10]: 1%; Total Cell Count [10]: 252; Population Apoptotic (%) [11]: 69%; Population Fragmented Nuclei (%) [11]: 22%; Population Healthy Nuclei (%) [11]: 67%; Population Hoechst High Intensity Objects (%) [11]: 3%; Population Membrane Permeable-Phenotype (%) [11]: 10%; Population Mitochondria Different-Phenotype (%) [11]: 5%; Population Mitotic Cells (%) [11]: 30%; Population Normal (%) [11]: 96%; Population Pyknosed Nuclei (%) [11]: 9%; Population Tubulin-Different-Phenotype (%) [11]: 4%; Total Cell Count [11]: 413; Population Apoptotic (%) [12]: 90%; Population Fragmented Nuclei (%) [12]: 23%; Population Healthy Nuclei (%) [12]: 65%; Population Hoechst High Intensity Objects (%) [12]: 2%; Population Membrane Permeable-Phenotype (%) [12]: 9%; Population Mitotic Cells (%) [12]: 10%; Population Normal (%) [12]: 97%; Population Pyknosed Nuclei (%) [12]: 11%; Population Tubulin-Different-Phenotype (%) [12]: 3%; Total Cell Count [12]: 182
